These results are taken from ChEMBL document CHEMBL4706580, “4-Amino-1,2,4-triazole-3-thione-derived Schiff bases as metallo-β-lactamase inhibitors” (Eur J Med Chem, 2020).

SMILES strings stand for the structures. Activity calls are given as the source filed them. The calls are words filed in the database; no cut-off is given here.

The nature of test [1]: Inhibition of beta-lactamase VIM4 (unknown origin) expressed in Escherichia coli BL21(DE3) using imipenem as substrate by measuring substrate hydrolysis at 200 uM by spectrophotometric analysis. The gist of the method: (§1)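 Purified enzyme (overproduced in E. coli BL21(DE3), pET-9a; ion-exchange and gel filtration), 1-70 nM final. Reporter substrate 150 μM imipenem, read at 300 nm, 30 °C, 50 mM HEPES pH 7.5. Single-point screen at 100 or 200 μM; Ki from v0/vi vs [I] (0.5–1,000 μM final) assuming competitive inhibition, or Dixon plot. Triplicate.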

Test [2] can be described thus: Inhibition of beta-lactamase L1 (unknown origin) expressed in Escherichia coli BL21(DE3) using nitrocefin as substrate by measuring substrate hydrolysis at 100 uM preincubated for 30 mins by spectrophotometric analysis. The gist of the method:
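Enzyme 0.2–0.8 nM in 25 mM HEPES pH 7.5 with 50 μM ZnCl2 final, pre-incubated 30 min at 21 °C with inhibitor (100 μM screen). Nitrocefin 100 μM final, read at 482 nm, 30 °C. Residual activity vs three uninhibited samples; Ki (1–100 μM inhibitor) from Hanes linearization, competitive model. Triplicate.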

The nature of test [3]: Inhibition of beta-lactamase VIM2 (unknown origin) expressed in Escherichia coli BL21(DE3) using imipenem as substrate by measuring substrate hydrolysis at 100 uM by spectrophotometric analysis. The gist of the method: as §1
The nature of test [4]: Inhibition of beta-lactamase VIM2 (unknown origin) expressed in Escherichia coli BL21(DE3) using imipenem as substrate by measuring substrate hydrolysis at 200 uM by spectrophotometric analysis. The gist of the method:
as §1

Test [5] in a line: Inhibition of beta-lactamase VIM4 (unknown origin) expressed in Escherichia coli BL21(DE3) using imipenem as substrate by measuring substrate hydrolysis at 100 uM by spectrophotometric analysis. The gist of the method:
as §1

The nature of test [6]: Inhibition of beta-lactamase IMP-1 (unknown origin) expressed in Escherichia coli BL21(DE3) using imipenem as substrate by measuring substrate hydrolysis at 100 uM by spectrophotometric analysis. The gist of the method:
as §1

The nature of test [7]: Inhibition of beta-lactamase NDM1 (unknown origin) expressed in Escherichia coli BL21(DE3) using cefotaxime/nitrocefin as substrate by measuring substrate hydrolysis at 200 uM by spectrophotometric analysis.
Test [8] in a line: Inhibition of beta-lactamase L1 (unknown origin) expressed in Escherichia coli BL21(DE3) using nitrocefin as substrate by measuring substrate hydrolysis at 200 uM preincubated for 30 mins by spectrophotometric analysis.
Test [9] in a line: Inhibition of beta-lactamase IMP-1 (unknown origin) expressed in Escherichia coli BL21(DE3) using imipenem as substrate by measuring substrate hydrolysis at 200 uM by spectrophotometric analysis. The gist of the method: as §1
Test [10] is described as follows: Inhibition of beta-lactamase NDM1 (unknown origin) expressed in Escherichia coli BL21(DE3) using cefotaxime/nitrocefin as substrate by measuring substrate hydrolysis at 100 uM by spectrophotometric analysis.
The nature of test [11]: Inhibition of beta-lactamase CphA (unknown origin) expressed in Escherichia coli BL21(DE3) using imipenem as substrate by measuring substrate hydrolysis at 100 uM by spectrophotometric analysis. The gist of the method: (§2)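 Enzyme 0.2–0.8 nM in 15 mM cacodylate pH 6.5, no added zinc, pre-incubated 30 min at 21 °C with inhibitor (100 μM screen). Imipenem substrate added from 10 mM stock; hydrolysis at 300 nm, 30 °C. Residual activity vs three uninhibited samples; Ki (1–100 μM inhibitor) by Hanes linearization, competitive model. Triplicate.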

The nature of test [12]: Inhibition of beta-lactamase CphA (unknown origin) expressed in Escherichia coli BL21(DE3) using imipenem as substrate by measuring substrate hydrolysis by spectrophotometric analysis. The gist of the method: as §2

Take `Cc1ccccc1-c1n[nH]c(=S)n1/N=C/c1ccc(F)cc1`: the inhibition entry in [1], in test [3], in test [4] and in [5] was “inactive” in each case. In addition, the inhibition amounted to 30% in [2], 30% in test [6] and 60% in test [7].
For `Cc1ccccc1-c1n[nH]c(=S)n1/N=C/c1cnc[nH]1`, the inhibition result in test [1], in test [2], in test [8], in test [3], in [4] and in [5] was “inactive” each time. Moreover, the inhibition result in [9], in test [6], in test [7] and in [10] was “inactive” throughout. The same molecule showed an inhibition in [11] of 36%.
For `S=c1[nH]nc(Cc2ccccc2)n1/N=C/c1ccc(OCc2ccccc2)cc1`, the inhibition result in test [1], in test [3], in test [4], in test [5], in [9] and in test [6] was “inactive” in each case. In addition, the inhibition result in test [7] and in test [10] was “inactive” in each case. Further, in test [2], the inhibition was determined as 31%. In test [12], the affinity corresponds to a Ki of 5.5 µM.
With `Fc1cccc(-c2n[nH]c(=S)n2/N=C/c2ccc(OCc3ccccc3)cc2)c1`, the inhibition entry in [1], in [2], in test [8], in [3], in test [4] and in [5] was “inactive” in each case. Further, the inhibition result in test [7] and in [10] was “inactive” each time. In addition, in test [6], the inhibition came out at 60%.
`Oc1ccc(/C=N/n2c(-c3ccc(OCc4ccccc4)cc3)n[nH]c2=S)c(O)c1`: the inhibition result in [1], in test [2], in [8], in test [3], in test [4] and in [5] was “inactive” throughout. The inhibition in [6] was 62%; in test [10], 42%.
Regarding `S=c1[nH]nc(-c2cccc(Br)c2)n1/N=C/c1ccc(OCc2ccccc2)cc1`, the inhibition entry in test [1], in [3], in [4], in [5], in test [9] and in test [6] was “inactive” in each case. The inhibition result in test [7] and in [10] was “inactive” in each case. Also, the inhibition in test [2] amounted to 15%.
`S=c1[nH]nc(C(c2ccccc2)c2ccccc2)n1/N=C/c1ccc(OCc2ccccc2)cc1`: the inhibition result in test [1], in [2], in test [8], in test [3], in test [4] and in test [5] was “inactive” each time. Further, the inhibition in test [9] was determined as 50%; in [7], 60%.

What is called inhibition is the relative decrease from the control value, in per cent. By Ki is commonly meant the dissociation constant of the complex between target and ligand, obtained from inhibition or displacement. Higher therefore signals lower affinity.
